# bIAP inh: intestinal alkaline phosphatase (bovine) inhibition | inhibition, % at 20 µM | 190,000 tested, under 10 active | purified bovine IAP, CDP-star luminescence, 30 min;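 active = over 50% inhibition of intestinal alkaline phosphatase at 20 µM in the single-dose screen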
#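 System: Purified bovine intestinal alkaline phosphatase (IAP) enzyme | Input: IAP diluted 1/65,000,000 in the well | Also added: CDP-star chemiluminescent phosphatase substrate, 30 µM final | Dosing: 20 µM single dose | Times: Enzyme reaction for 30 min at room temperature | Detection: Luminescence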
# hIAP inh: blocks human intestinal alkaline phosphatase | AID 2544 | purified IAP, CDP-Star luminescence, 30 min | inhibition, % at 10 µM | P09923 | hit rate 0.12% among 330,000;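 active = inhibition reaching a set limit with compound at 10 µM in the primary screen, cut at about 35% in these data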
# Target sequence (P09923 whole entry, looked up): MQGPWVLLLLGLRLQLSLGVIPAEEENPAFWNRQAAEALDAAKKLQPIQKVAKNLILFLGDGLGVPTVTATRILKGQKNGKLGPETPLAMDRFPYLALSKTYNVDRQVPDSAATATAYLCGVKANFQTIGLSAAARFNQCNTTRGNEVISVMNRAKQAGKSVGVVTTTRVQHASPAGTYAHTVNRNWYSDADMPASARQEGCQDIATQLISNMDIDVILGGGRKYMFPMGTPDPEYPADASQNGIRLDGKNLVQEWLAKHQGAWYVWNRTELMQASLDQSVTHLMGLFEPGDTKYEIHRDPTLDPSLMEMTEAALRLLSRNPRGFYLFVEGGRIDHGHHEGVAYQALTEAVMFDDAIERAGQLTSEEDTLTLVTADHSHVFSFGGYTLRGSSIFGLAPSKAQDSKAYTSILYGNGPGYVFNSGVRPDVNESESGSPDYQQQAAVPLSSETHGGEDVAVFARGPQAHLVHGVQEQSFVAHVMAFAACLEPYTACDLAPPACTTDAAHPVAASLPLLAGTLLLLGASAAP
# hIAP activ: human IAP activation; activation factor at 10 µM; hit rate 0.16% among 330,000; purified human IAP, CDP-Star luminescence, 30 min; stronger effect = higher value; 1 = vehicle-only enzyme, 0 = enzyme-free background; P09923;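 active = activation factor of the enzyme at least 2-fold when tested at 20 µM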
# bIAP act: increases bovine intestinal alkaline phosphatase activity | purified bovine IAP, CDP-star luminescence, 30 min; stronger effect = higher value; fold of DMSO-control signal, blank-subtracted | AID 1016 | hit rate 0.17% among 200,000 | activation factor at 20 µM;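 active = activation factor of 2 or more at 20 µM, a signal rise over negative controls twice the positive control's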
# mIAP block: blocks mouse intestinal alkaline phosphatase | purified mouse IAP, CDP-Star luminescence, 30 min | AID 2806 | inhibition, % at 10 µM | hit rate 0.2% among 330,000;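 active = inhibition of at least 40% at 10 µM in the primary screen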
# mIAP act: mouse IAP activation | muIAP, CDP-Star luminescence, 30 min; stronger effect = higher value; 1 = vehicle-only enzyme signal, 0 = enzyme-free wells | activation factor at 10 µM | hit rate 0.24% among 330,000;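 active = activation factor of at least 2 at 20 µM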
#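 System: mouse IAP enzyme. Reagent: CDP-Star chemiluminescent phosphatase substrate. Benchmarks: DMSO wells, no-enzyme wells. Times: 30 min enzyme-substrate-compound incubation at room temperature. Detection: luminescence from enzymatic CDP-Star hydrolysis. Doses: test compounds delivered from DMSO solution.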
# mIAP inh conf: mouse IAP inhibition confirmation; purified mouse IAP, CDP-Star luminescence, 30 min; hit rate 4.7% among 11,000; shares compounds with mIAP block; inhibition, % at 10 µM;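 active = inhibition of at least 40% at 10 µM in either of the two replicates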
# Hits are given with their value; - = inactive; . = not tested or not shown. An excerpt weighted towards active compounds, which were near 0.79% of everything screened.
SMILES,bIAP inh,hIAP inh,hIAP activ,bIAP act,mIAP block,mIAP act,mIAP inh conf
Cc1nc(SCC(=O)NC2CCS(=O)(=O)C2)c2c3c(sc2n1)CCCC3 (stereo not given),.,-,-,.,-,-,.
Cc1ccsc1/C=C/C1=Cc2c(sc(NC(=O)CSc3n[nH]c(N)n3)c2C#N)C(C)(C)C1,-,-,-,-,45,-,64
CCOc1cc(/C=N/Nc2nc(-c3cccs3)c(NC(C)=O)s2)ccc1O,.,-,-,.,41.4,-,43.9
O=C(Nc1ccccc1C(=O)O)c1ccc(CN2C(=O)c3ccccc3C2=O)cc1,.,-,-,.,-,-,.
NS(=O)(=O)c1ccc(-c2ccc(/C=C3\SC(=S)N(C4CCS(=O)(=O)C4)C3=O)o2)cc1 (stereo not given),.,-,-,.,80.2,-,87.4
Cc1ccc(NS(=O)(=O)c2ccc3[nH]c(=O)oc3c2)c(C)c1,.,-,-,.,79.9,-,85.1
CC(C(=O)N(C)C1CCS(=O)(=O)C1)N1C(=O)/C(=C/c2ccco2)SC1=S (stereo not given),.,-,-,.,40.2,-,49.7
S=C(NCc1ccncc1)Nc1cccc(Cl)c1,-,-,-,-,-,-,.
CCn1c(SCC(=O)c2ccc(O)c(O)c2)nnc1-c1ccccc1OC,-,-,-,-,43.6,-,63.0
N#Cc1c(SCC(=O)Nc2nc3ccc(Br)cc3s2)sc2c(O)cc(=O)[nH]c12,.,-,-,.,41.4,-,71.8
CCN(CC)S(=O)(=O)c1ccc(OC)c(NC(=O)C2CC(=O)N(c3ccc(C)cc3)C2)c1 (stereo not given),-,-,-,-,-,-,.
COc1ccc(CCNS(=O)(=O)c2ccc([N+](=O)[O-])cc2)cc1OC,.,-,-,.,-,-,.
Cc1ccsc1C(=O)NNC(=O)CCN1CCN(c2ccccc2)CC1,.,-,-,.,-,-,.
O=C(O)CCN1C(=O)/C(=C/c2ccc(-c3nc4ccccc4s3)o2)SC1=S,-,-,-,-,-,-,.
O=C(O)CCCN1C(=O)/C(=C/C=C/c2ccco2)SC1=S,.,-,-,.,68,-,69
C#CCOCCOCCOCCNc1nc(N2CCN(C(=O)CCCCCCCCCCNC(=O)Cn3cc(C[C@@H](C)O)nn3)CC2)nc(N2CCN(C(=O)CCCCCCCCCCNC(=O)[C@H](CCCCN)n3cc(C[C@@H](C)CC)nn3)CC2)n1,.,-,-,.,-,2.73,-
Oc1ccc(/C=N/N=C/c2ccc(O)c(O)c2)cc1O,.,-,-,.,59.7,-,63.6
CC(C)OC(=O)NCCOC(=O)Nc1cccc(Cl)c1,-,-,-,-,-,2.03,-
O=C(O)CCCCCNS(=O)(=O)c1ccc2c3c(cccc13)C(=O)N2,.,-,-,.,-,-,.
CC(=O)c1cccc(NC(=S)NCc2ccccc2)c1,.,-,-,.,-,-,.
CCCCNC(=O)Oc1c(Br)cc2sc(=O)oc2c1Br,.,-,-,.,78,-,81
CC(=O)Nc1nc(-c2cccs2)cs1,-,-,-,-,-,-,.
O=C(NN1C(=O)/C(=C/C=C/c2ccco2)SC1=S)c1ccccc1O,.,-,-,.,87,-,93
CCn1c(CSc2nc3ccccc3s2)nnc1SCC(=O)c1ccc(O)c(O)c1,-,-,-,-,44.1,-,46.6
O=C(CSc1nnc(-c2ccco2)o1)c1ccc(F)c(F)c1,-,-,-,-,-,-,.
SMILES,bIAP inh,hIAP inh,hIAP activ,bIAP act,mIAP block,mIAP act,mIAP inh conf
C=CCn1c(SCC(=O)c2ccc(O)c(O)c2)nnc1-c1cccnc1,.,-,-,.,57.2,-,62.8
CC(C)(C)c1ccc(C(=O)NCC(=O)O)cc1,-,-,-,-,-,-,.
O=C(CSc1nnc(-c2ccco2)c(-c2ccco2)n1)c1ccccc1,-,-,-,-,50,-,51
Cc1ccc2[nH]c(=O)c(C(c3nnnn3CC3CCCO3)N3CCc4ccccc4C3)cc2c1 (stereo not given),-,-,-,-,70,-,74
COc1ccc(OCC(=O)NNC(=O)c2nn(C)c(=O)c3ccccc23)cc1,-,-,-,-,-,-,.
CCc1ccc(NC(=S)NC2CC3CCCC(C2)N3Cc2ccccc2)cc1 (stereo not given),-,-,-,4.6,-,5,-
CCN(CC)CCCNc1nc2ccccc2c2nc(-c3ccncc3)nn12,.,-,-,.,-,-,.
NS(=O)(=O)c1ccc(Nc2nc(-c3ccc(O)cc3O)cs2)cc1,-,-,-,-,40,-,60
CCC1(c2ccccc2)NC(=O)N(CC(=O)NNC(=O)COc2ccc(Cl)cc2C)C1=O (stereo not given),.,-,-,.,-,-,.
CCN(Cc1ccccc1)C(=O)c1ccc2c(=O)n3c(nc2c1)CCC3,.,-,-,.,-,-,.
Cc1cccc(N2CCN(C(=O)CCC(=O)N3CC(C)Oc4ccc(C)cc43)CC2C)c1 (stereo not given),.,-,-,.,-,-,.
COc1cc(C=C2C(=O)c3ccccc3C2=O)ccc1O,.,-,-,.,-,-,.
Brc1ccc(C2Nc3cccc4cccc(c34)N2)o1,-,-,-,-,43.6,-,52.8
Cc1cc2nc3ccc(N(C)C)cc3nc2cc1N,.,-,-,.,56.9,-,65.0
O=C1/C(=C\c2ccc(O)cc2)SC(=S)N1/N=C/c1ccc(O)cc1,.,-,-,.,49,-,57
C=CCCO[C@@H]1O[C@@H](C)[C@H](O)C[C@H]1O,.,-,-,.,-,-,.
C#CCOCCOCCOCCNc1nc(N2CCN(C(=O)CCCCCCCCCCNC(=O)[C@H](CCCCN)n3cc(CCO)nn3)CC2)nc(N2CCN(C(=O)CCCCCCCCCCNC(=O)[C@H](CCCN=C(N)N)n3cc(C[C@@H](C)CC)nn3)CC2)n1,.,-,-,.,-,2.62,-
O=C1c2ccccc2C(=O)c2c(O)c(O)cc(O)c21,.,-,-,.,-,-,.
COc1cc2c(cc1OC)C(c1ccccc1F)NCC2 (stereo not given),.,-,-,.,-,-,.
COC(=O)c1ccc(N2NC(=O)/C(=C/c3cc(OC)c(OC)c(OC)c3)C2=O)cc1,.,-,-,.,-,-,.
Cc1cc(/C=C2\SC(=S)NC2=O)c(C)n1-c1ccc(O)cc1,.,-,-,.,72.7,-,70.8
COc1ccc(NC(C)=O)cc1CNC(=O)CN1CCOCC1,.,-,-,.,-,-,.
Cc1c(CCOC(=O)CC23CC4CC(CC(C)(C4)C2)C3)sc[n+]1CC(=O)c1ccccc1,-,-,-,-,-,-,.
CCN(CC)S(=O)(=O)c1cccc(NC(=O)CC2CCCC2)c1,.,-,-,.,-,-,.
O=C(Nc1ccc(Br)cc1)NC1CCCCCCC1,.,-,-,.,-,4.99,-
N#Cc1c(SCC(=O)Nc2nccs2)sc2c(O)cc(=O)[nH]c12,.,-,-,.,47.5,-,63.3
